Reference: ChEMBL document CHEMBL1134459 (J Med Chem, 2001)
Values after ≈ are worked out from the molar mass of the structure shown.

How the values were obtained:
[1] = target: T1, Intercellular adhesion molecule 1 (Homo sapiens, UniProt P05362); test: Inhibition of intercellular adhesion molecule-1 (ICAM1) in human endothelial cells; assay type: cell-based, Endothelial cell
In short: (§1)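 Whole-cell ELISA on primary HUVECs plated at 5 × 10^4 cells/mL in EBM/2% FBS with growth supplements. Compound preincubated 24 h at 37 °C, then inducer added (TNFα at 5 ng/mL final, or IL-1β or PMA in its place) for 6 h at 37 °C. Mouse monoclonal anti-E-selectin, anti-ICAM-1 or anti-VCAM-1 was applied overnight at 4 °C, then HRP anti-mouse IgG. Detection with OPD, A490. Triplicate assays.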

E-selectin [2] = target: T2, E-selectin (Homo sapiens, UniProt P16581); test: Inhibition of selectin E in human endothelial cells; assay type: cell-based, Endothelial cell; in short: as §1
T2 sequence (P16581 whole entry): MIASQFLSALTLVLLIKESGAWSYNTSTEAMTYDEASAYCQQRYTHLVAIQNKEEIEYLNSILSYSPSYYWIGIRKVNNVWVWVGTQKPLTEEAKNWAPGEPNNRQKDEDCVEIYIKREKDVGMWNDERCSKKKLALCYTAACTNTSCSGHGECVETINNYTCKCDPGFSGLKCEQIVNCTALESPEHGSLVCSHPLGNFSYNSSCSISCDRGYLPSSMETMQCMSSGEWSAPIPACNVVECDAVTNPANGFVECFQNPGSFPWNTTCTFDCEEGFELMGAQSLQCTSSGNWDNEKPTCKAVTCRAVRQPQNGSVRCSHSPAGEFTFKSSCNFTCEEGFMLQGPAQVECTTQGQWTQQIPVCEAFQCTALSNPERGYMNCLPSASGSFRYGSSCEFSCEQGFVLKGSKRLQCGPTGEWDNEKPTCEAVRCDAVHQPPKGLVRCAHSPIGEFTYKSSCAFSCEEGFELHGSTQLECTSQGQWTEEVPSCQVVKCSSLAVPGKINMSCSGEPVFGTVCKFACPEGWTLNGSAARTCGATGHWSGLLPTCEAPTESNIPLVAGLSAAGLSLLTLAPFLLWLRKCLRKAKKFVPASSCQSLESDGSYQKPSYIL

[3] = Solubility in pH 7.4 buffer; assay type: physicochemical
[4] = Toxicity in HUVEC cell lysates.; assay type: cell-based, Lysate; settings: human
[5] = target: T1, Intercellular adhesion molecule 1; test: In vitro inhibitory potency compared to TNF-alpha induced Intercellular adhesion molecule-1 in human endothelial cells (ELISA assay); assay type: cell-based, Endothelial cell
In short: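 Primary HUVECs seeded at 5 × 10^4 cells/mL in EBM/2% FBS with supplements. After 24 h of compound at 37 °C, TNFα was added to 5 ng/mL final for 6 h at 37 °C. Cell-surface ICAM-1 was detected with a mouse monoclonal antibody, then HRP anti-mouse IgG and OPD, with absorbance at 490 nm. Triplicate determinations.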

[6] = target: T1, Intercellular adhesion molecule 1; test: In vitro inhibitory potency compared to IL1-beta induced Intercellular adhesion molecule-1 in human endothelial cells (ELISA assay); assay type: cell-based, Endothelial cell
In short: (§2)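 Primary HUVECs seeded at 5 × 10^4 cells/mL in EBM/2% FBS with EGF, bovine brain extract and gentamicin. Compound added next day for 24 h at 37 °C, then inducer (IL-1β or PMA, level not stated) for 6 h at 37 °C. Whole-cell ELISA used mouse monoclonal anti-ICAM-1 or anti-VCAM-1, HRP donkey anti-mouse IgG and OPD, read at 490 nm. Run in triplicate.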

E-selectin [7] = target: T2, E-selectin; test: In vitro inhibitory potency compared to IL1-beta induced Selectin E in human endothelial cells (ELISA assay); assay type: cell-based, Endothelial cell; in short: as §1
[8] = target: T1, Intercellular adhesion molecule 1; test: In vitro inhibitory potency compared to PMA induced Intercellular adhesion molecule-1 in human endothelial cells (ELISA assay); assay type: cell-based, Endothelial cell; in short: as §1
[9] = target: T3, E-selectin (Homo sapiens) (UniProt P16581); test: In vitro inhibitory potency compared to PMA induced Selectin E expression in human endothelial cells (ELISA assay) at 1 uM; assay type: cell-based; settings: Endothelial cell
T3 sequence (whole entry): T2 sequence (P16581 whole entry)
In short: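 HUVEC whole-cell ELISA with PMA substituted for TNFα as inducer. Compound preincubated 24 h at 37 °C, then 6 h induction at 37 °C. E-selectin detected with mouse monoclonal antibody and HRP anti-mouse IgG, OPD development, A490. Value given as percent inhibition at a single concentration of 1 µM.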

E-selectin [10] = target: T2, E-selectin; test: In vitro inhibitory potency compared to TNF-alpha induced Selectin E in human endothelial cells (ELISA assay); assay type: cell-based, Endothelial cell; in short: as §1
E-selectin [11] = target: T2, E-selectin; test: In vitro inhibitory potency compared to TNF-alpha induced Selectin E expression in human endothelial cells (ELISA assay); assay type: cell-based, Endothelial cell; in short: as §1
[12] = target: T4, Vascular cell adhesion protein 1 (Homo sapiens) (UniProt P19320); settings: Endothelial cell
T4 sequence (whole entry): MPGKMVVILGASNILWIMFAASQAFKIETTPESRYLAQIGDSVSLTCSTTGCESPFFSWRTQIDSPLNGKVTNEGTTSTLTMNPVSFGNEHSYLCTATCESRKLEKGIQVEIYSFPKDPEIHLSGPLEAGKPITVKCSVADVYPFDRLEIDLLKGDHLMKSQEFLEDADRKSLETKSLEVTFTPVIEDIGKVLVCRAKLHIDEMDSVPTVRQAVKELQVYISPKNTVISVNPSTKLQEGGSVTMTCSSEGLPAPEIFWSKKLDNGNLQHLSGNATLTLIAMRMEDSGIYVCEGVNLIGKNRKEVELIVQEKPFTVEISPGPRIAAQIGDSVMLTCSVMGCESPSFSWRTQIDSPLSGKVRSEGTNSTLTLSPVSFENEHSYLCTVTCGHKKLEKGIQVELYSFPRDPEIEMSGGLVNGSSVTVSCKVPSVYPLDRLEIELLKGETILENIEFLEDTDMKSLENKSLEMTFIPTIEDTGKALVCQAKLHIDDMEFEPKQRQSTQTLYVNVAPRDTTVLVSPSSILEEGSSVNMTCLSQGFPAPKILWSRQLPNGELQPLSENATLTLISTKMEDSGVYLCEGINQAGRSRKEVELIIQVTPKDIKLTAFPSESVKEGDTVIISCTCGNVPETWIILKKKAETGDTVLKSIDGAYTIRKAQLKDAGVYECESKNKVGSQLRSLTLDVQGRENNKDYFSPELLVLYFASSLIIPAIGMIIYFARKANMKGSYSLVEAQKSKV

[13] = target: T1, Intercellular adhesion molecule 1; test: In vitro inhibitory potency compared to PMA induced Intercellular adhesion molecule-1 expression in human endothelial cells (ELISA assay); assay type: cell-based, Endothelial cell; in short: as §2
[14] = Solubility in pH 7.4 buffer.; assay type: physicochemical
Mus musculus [15] = test: Efficacy in lavage cells at 30 mg/kg of oral dosing in an inhaled allergen-induced cell influx in mice.; assay type: functional
In short: (§3)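 Mouse inhaled-allergen model. Compounds or vehicle (0.2% methylcellulose) given orally 18 h and 1 h before the first of two allergen inhalations. Lungs lavaged 24-27 h after the first inhalation. Read-outs were lavage cell count (no./µL), neutrophil and eosinophil percentages, and soluble ICAM-1 in serum and BAL 24 h after antigen. Values are mean ± SE.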

Mus musculus [16] = test: % Efficacy in neutrophils at 30 mg/kg of oral dosing in an inhaled allergen-induced cell influx in mice.; assay type: functional; in short: as §3
Mus musculus [17] = test: % Efficacy in eosinophils at 30 mg/kg of oral dosing in an inhaled allergen-induced cell influx in mice.; assay type: functional, Eosinophil; in short: as §3
Mus musculus [18] = test: Efficacy in lBAL sICAM-1 at 30 mg/kg of oral dosing in an inhaled allergen-induced cell influx in mice.; assay type: functional; in short: as §3
Mus musculus [19] = test: Efficacy in serum sICAM-1 at 30 mg/kg of oral dosing in an inhaled allergen-induced cell influx in mice.; assay type: functional; in short: as §3
[20] = target: T1, Intercellular adhesion molecule 1; test: In vitro inhibitory potency compared to IL1-beta induced Intercellular adhesion molecule-1 expression in human endothelial cells (ELISA assay); assay type: cell-based, Endothelial cell
In short: (§4)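 Primary HUVECs plated at 5 × 10^4 cells/mL in EBM/2% FBS with growth supplements; next day compound added, 24 h at 37 °C, then IL-1β substituted for TNFα as inducer, 6 h at 37 °C. Cell ELISA: mouse monoclonal anti-ICAM-1 or anti-E-selectin (ELAM-1) overnight at 4 °C, HRP donkey anti-mouse IgG, OPD, absorbance 490 nm.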

[21] = target: T4, Vascular cell adhesion protein 1 (Homo sapiens); settings: Endothelial cell; remark: listed apart in the source
[22] = Inhibition of intercellular adhesion molecule-1 (ICAM1) in human endothelial cells; settings: endothelial cell
[23] = Inhibition of selectin E in human endothelial cells; settings: endothelial cell
[24] = Toxicity in HUVEC cell lysates; assay type: cell-based, Lysate; settings: human
In short: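 Primary HUVECs were plated at 5 × 10^4 cells/mL in EBM/2% FBS with human EGF, bovine brain extract and gentamicin. The next day, compounds were added, at up to 100 µM. TNFα was then added as in the cell ELISA. About 24 h after compound addition, MTS reagent was added, cells were incubated a further 2 h at 37 °C, and absorbance was read at 490 nm.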

[25] = target: T1, Intercellular adhesion molecule 1; test: In vitro inhibitory potency compared to TNF-alpha induced Intercellular adhesion molecule-1 expression in human endothelial cells (ELISA assay); assay type: cell-based, Endothelial cell
In short: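 Primary HUVECs plated at 5 × 10^4 cells/mL in EBM/2% FBS with growth supplements; next day compound added, 24 h at 37 °C, then TNFα to 5 ng/mL final, 6 h at 37 °C. Cell ELISA: mouse monoclonal anti-ICAM-1 overnight at 4 °C, HRP donkey anti-mouse IgG, OPD, absorbance 490 nm; triplicate assay.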

E-selectin [26] = target: T2, E-selectin; test: In vitro inhibitory potency compared to IL1-beta induced Selectin E expression in human endothelial cells (ELISA assay); assay type: cell-based, Endothelial cell; in short: as §4

T1 sequence (P05362 whole entry): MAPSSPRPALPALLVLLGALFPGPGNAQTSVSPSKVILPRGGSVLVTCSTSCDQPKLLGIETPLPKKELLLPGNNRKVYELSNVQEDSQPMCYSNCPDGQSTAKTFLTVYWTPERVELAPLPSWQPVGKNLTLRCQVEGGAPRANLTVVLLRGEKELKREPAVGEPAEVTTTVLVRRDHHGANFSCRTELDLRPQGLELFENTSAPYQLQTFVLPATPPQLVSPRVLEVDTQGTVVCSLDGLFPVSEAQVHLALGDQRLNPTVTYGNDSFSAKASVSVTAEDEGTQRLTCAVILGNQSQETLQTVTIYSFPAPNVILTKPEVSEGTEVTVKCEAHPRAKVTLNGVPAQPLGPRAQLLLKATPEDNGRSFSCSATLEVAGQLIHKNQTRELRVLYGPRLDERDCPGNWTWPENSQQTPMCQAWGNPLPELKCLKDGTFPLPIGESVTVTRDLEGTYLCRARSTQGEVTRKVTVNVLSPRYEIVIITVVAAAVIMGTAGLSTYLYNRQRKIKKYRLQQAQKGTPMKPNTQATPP

## CNC(=O)c1cc2c(Oc3ccc(COC)cc3)cncc2s1
[1]
  IC50: 17 nM
E-selectin [2]
  IC50: 13 nM
[3]
  solubility: 4.8 µg/mL (≈ 14.6 µM)

## CCOCCOCCOCC1(c2ccc(Oc3cncc4sc(C(=O)NC)cc34)cc2)CC1
[4]
  IC50: > 10 µg/mL

## CC(C)c1ccc(Oc2cncc3sc(C(N)=O)cc23)cc1
[4]
  IC50: 34000 nM
[1]
  IC50: 47 nM
E-selectin [2]
  IC50: 76 nM

## CNC(=O)c1cc2c(Oc3ccc(COCCOCCOC)cc3)cncc2s1
[5]
  IC50: 5 nM
[1]
  IC50: 5 nM
E-selectin [2]
  IC50: 6 nM
[6]
  IC50: 2 nM
E-selectin [7]
  IC50: 5 nM
[8]
  IC50: 5 nM
[9]
  inhibition: 46%
E-selectin [10]
  IC50: 4 nM

## CNC(=O)c1cc2c(Oc3ccc(Cl)cc3)cncc2s1
E-selectin [11]
  IC50: 20 nM
[5]
  IC50: 15 nM
[1]
  IC50: 17 nM
E-selectin [2]
  IC50: 8 nM
[6]
  IC50: 10 nM
E-selectin [7]
  IC50: 25 nM
[12]
  Inhibition at 1uM: 49%
[13]
  IC50: 15 nM
[9]
  inhibition: 43%

## NC(=O)c1cc2c(Oc3ccc(C(O)CO)cc3)cncc2s1 (stereo not drawn)
[14]
  solubility: 15.3 µg/mL (≈ 46.3 µM)
[1]
  IC50: 680 nM
E-selectin [2]
  IC50: 670 nM

## CNC(=O)c1cc2c(Oc3ccc(COCCOC)cc3)cncc2s1
[14]
  solubility: 25.7 µg/mL (≈ 69 µM)
[1]
  IC50: 8 nM
E-selectin [2]
  IC50: 7 nM

## COCc1ccc(Oc2cncc3sc(C(N)=O)cc23)cc1
[14]
  solubility: 6.2 µg/mL (≈ 19.7 µM)
[1]
  IC50: 16 nM
E-selectin [2]
  IC50: 16 nM

## Cc1ccc(Oc2cncc3sc(C(N)=O)cc23)cc1
[4]
  IC50: 91000 nM
[1]
  IC50: 20 nM
E-selectin [2]
  IC50: 20 nM

## CNC(=O)c1cc2c(Oc3ccc(C(F)(F)F)cc3)cncc2s1
Mus musculus [15]
  Efficacy: 107 number ul-1
Mus musculus [16]
  Efficacy: 48%
Mus musculus [17]
  Efficacy: 10%
Mus musculus [18]
  Efficacy: 1.89 µg/mL
Mus musculus [19]
  Efficacy: 19.6 µg/mL

## CNC(=O)c1cc2c(Oc3ccc(-n4ccnc4)cc3)cncc2s1
[4]
  IC50: > 10000 nM
[1]
  IC50: 6 nM
E-selectin [2]
  IC50: 2 nM

## NC(=O)c1cc2c(Oc3ccc(CO)cc3)cncc2s1
[3]
  solubility: 6.9 µg/mL (≈ 23 µM)

## Cc1ccc(Sc2cncc3sc(C(N)=O)cc23)cc1
[20]
  IC50: 10 nM
E-selectin [11]
  IC50: 15 nM
[21]
  Inhibition at 1uM: 45%
[22]
  IC50: 25 nM
[23]
  IC50: 20 nM
[24]
  IC50: 152000 nM
[25]
  IC50: 15 nM
E-selectin [26]
  IC50: 25 nM
[13]
  IC50: 30 nM
[9]
  inhibition: 44%

## COCCOCCOCc1ccc(Oc2cncc3sc(C(N)=O)cc23)cc1
[14]
  solubility: 160 µg/mL (≈ 398 µM)

## CCOC(=O)c1ccc(Oc2cncc3sc(C(N)=O)cc23)cc1
[1]
  IC50: 18 nM
E-selectin [2]
  IC50: 20 nM

## CNC(=O)c1cc2c(Oc3ccc(C(=N)NO)cc3)cncc2s1
[4]
  IC50: > 10000 nM
[1]
  IC50: 59 nM
E-selectin [2]
  IC50: 13 nM

## NC(=O)c1cc2c(Oc3ccc(C(=O)N4CCOCC4)cc3)cncc2s1
[1]
  IC50: 830 nM
E-selectin [2]
  IC50: 870 nM
